Measurements taken from ChEMBL document CHEMBL1124672, “A minor modification of residue 1 in potent vasopressin antagonists dramatically reduces agonist activity” (J Med Chem, 1989).
pKi: −log10 of the molar value. Numbered stars: 1 amine (or outer) side, 2 acyl side, 3 side chain; on linkers, the order of the positions; unused ones are H or OH. Bridge positions count the residues as written; N and C are the ends. Square brackets hold non-standard residues; d marks the D form. Peptide text beside a SMILES is read from it. X1 = O=C(CC1(S[*:2])CCCCC1)[*:1]

Assays:
Rattus norvegicus = assay: Effective dose of compound required to lower urine osmolality to 300 mOsm/kg H2O in rat; type: functional
Procedure, shortened: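 Hydropenic rat model. ED300 (µg/kg) is the dose reducing urine osmolality from hydropenic levels to plasma osmolality level, 300 mOsm/kg H2O.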

Canis familiaris [1] = assay: Compound was tested for the maximum urine osmolality with a dose of 100 ug/kg compound in dog.; type: ADME, organism-based, Canis lupus familiaris; conditions: in vivo, 0.1 mg/kg
Procedure, shortened: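 Adult female mongrel dogs, lightly restrained supine, food withheld 18 h, water-loaded (tap water 5% body weight by gavage). 3% dextrose infused intravenously until Uosm below 70 mOsm/kg H2O, then matched to urine output. After 20 min baseline, indomethacin 2 mg/kg load + 3 mg/kg per h for 20 min, then single i.v. bolus 100 µg/kg or vehicle. Uosm by freezing point depression, every 10 min for 3 h; maximum Uosm, mean ±SE.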

[2] = Compound was evaluated for inhibition of vasopressin-stimulated adenylate cyclase in human medullary preparation
Procedure, shortened: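 Human renal medullary tissue; inhibition of vasopressin-stimulated adenylate cyclase, reported as inhibition constant Ki.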

[3] = test system: Vasopressin V2 receptor (Sus scrofa); assay: Binding affinity of compound towards Vasopressin receptor by binding [3H]LVP to pig renal medullary preparation; conditions: Renal medulla
Canis familiaris [4] = assay: Compound was tested for the maximum urine osmolality with a dose of 100 ug/kg compound in dog; type: ADME, organism-based, Canis lupus familiaris; conditions: in vivo, 0.1 mg/kg
Procedure, shortened: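 Adult female mongrel dogs, fasted 18 h with water allowed, hydrated orally with tap water (5% body weight), bladder-catheterized. 3% dextrose iv to baseline water diuresis (Uosm <70 mOsm/kg H2O). Indomethacin 2 mg/kg load + 3 mg/kg per h. Single iv bolus of 100 µg/kg peptide or vehicle. Uosm by freezing point depression every 10 min for 3 h; maximum value, mean ±SE.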

K Bind [3] [nM] | Max Uosm (Canis familiaris [4]) [mOsmol kg-1] | SMILES | ED300 (Rattus norvegicus) [mg/kg] | Max Uosm (Canis familiaris [1]) [mOsmol kg-1] | pKi [2]
4.5 |  | CCOc1ccc(C[C@@H]2NC(=O)CC3(CCCCC3)SSC[C@H](C(=O)N[C@@H](CCCN=C(N)N)C(=O)N[C@@H](CCCN=C(N)N)C(N)=O)NC(=O)[C@@H](CC(N)=O)NC(=O)[C@H](C(C)C)NC(=O)[C@@H](Cc3ccccc3)NC2=O)cc1 | 0.0135 | 469 | 8.35
 |  | CCOc1ccc(C[C@H]2NC(=O)CC3(CCCCC3)SSC[C@@H](C(=O)N3CCC[C@H]3C(=O)N[C@@H](CCCNC(=N)N)C(N)=O)NC(=O)[C@H](CC(N)=O)NC(=O)[C@H](C(C)C)NC(=O)[C@H](Cc3ccccc3)NC2=O)cc1 ([dY](Et)FVNCPR-NH2; linker N-5 via X1) |  | 1625 | 8.44
 |  | CCOc1ccc(C[C@H]2NC(=O)CC3(CCCCC3)SSC[C@@H](C(=O)N3CCC[C@H]3C(=O)N[C@@H](CCCN=C(N)N)C(=O)NCC(N)=O)NC(=O)[C@H](CC(N)=O)NC(=O)[C@H](C(C)C)NC(=O)[C@H](Cc3ccccc3)NC2=O)cc1 ([dY](Et)FVNCPRG-NH2; linker N-5 via X1) [listing 1 of 2 here] |  | 1216 | 8.34
 |  | CCOc1ccc(C[C@H]2NC(=O)CC3(CCCCC3)SSC[C@@H](C(=O)N3CCC[C@H]3C(=O)N[C@@H](CCCN=C(N)N)C(=O)NCC(N)=O)NC(=O)[C@H](CC(N)=O)NC(=O)[C@H](C(C)C)NC(=O)[C@H](Cc3ccccc3)NC2=O)cc1 ([dY](Et)FVNCPRG-NH2; linker N-5 via X1) [listing 2 of 2 here] | 0.011 |  | 
 |  | CCOc1ccc(C[C@H]2NC(=O)CC3(CCC(C)CC3)SSC[C@@H](C(=O)N3CCC[C@H]3C(=O)N[C@@H](CCCN=C(N)N)C(N)=O)NC(=O)[C@H](CC(N)=O)NC(=O)[C@H](C(C)C)NC(=O)[C@H](Cc3ccccc3)NC2=O)cc1 (stereo in doubt; 2) | 0.045 |  | 
 | 91 | CCOc1ccc(C[C@H]2NC(=O)CC3(CCC(C)CC3)SSC[C@@H](C(=O)N3CCC[C@H]3C(=O)N[C@@H](CCCNC(=N)N)C(N)=O)NC(=O)[C@H](CC(N)=O)NC(=O)[C@H](C(C)C)NC(=O)[C@H](Cc3ccccc3)NC2=O)cc1 (stereo in doubt; 2) |  |  | 
4.2 |  | CCOc1ccc(C[C@@H]2NC(=O)CC3(CCC(C)CC3)SSC[C@H](C(=O)N[C@@H](CCCN=C(N)N)C(=O)N[C@@H](CCCN=C(N)N)C(N)=O)NC(=O)[C@H](CC(N)=O)NC(=O)[C@H](C(C)C)NC(=O)[C@H](Cc3ccccc3)NC2=O)cc1 (stereo partly specified) | 0.046 | 103 | 8.41
 |  | CCOc1ccc(C[C@H]2NC(=O)CC3(CCC(C)CC3)SSC[C@@H](C(=O)N3CCC[C@H]3C(=O)N[C@@H](CCCNC(=N)N)C(N)=O)NC(=O)[C@H](CC(N)=O)NC(=O)[C@H](C(C)C)NC(=O)[C@H](Cc3ccccc3)NC2=O)cc1 (stereo in doubt; 3) |  | 613 | 
 |  | CCOc1ccc(C[C@H]2NC(=O)CC3(CCCCC3)SSC[C@@H](C(=O)N3CCC[C@H]3C(=O)N[C@@H](CCCN=C(N)N)C(N)=O)NC(=O)[C@H](CC(N)=O)NC(=O)[C@H](C(C)C)NC(=O)[C@H](Cc3ccccc3)NC2=O)cc1 ([dY](Et)FVNCPR-NH2; linker N-5 via X1) | 0.015 |  | 
 |  | CCOc1ccc(C[C@H]2NC(=O)CC3(CCC(C)CC3)SSC[C@@H](C(=O)N3CCC[C@H]3C(=O)N[C@@H](CCCN=C(N)N)C(=O)NCC(N)=O)NC(=O)[C@H](CC(N)=O)NC(=O)[C@H](C(C)C)NC(=O)[C@H](Cc3ccccc3)NC2=O)cc1 (stereo partly specified) [listing 1 of 2 here] | 0.025 |  | 
 |  | CCOc1ccc(C[C@H]2NC(=O)CC3(CCC(C)CC3)SSC[C@@H](C(=O)N3CCC[C@H]3C(=O)N[C@@H](CCCN=C(N)N)C(N)=O)NC(=O)[C@H](CC(N)=O)NC(=O)[C@H](C(C)C)NC(=O)[C@H](Cc3ccccc3)NC2=O)cc1 (stereo in doubt; 3) | 0.022 |  | 
 |  | CCOc1ccc(C[C@H]2NC(=O)CC3(CCC(C)CC3)SSC[C@@H](C(=O)N3CCC[C@H]3C(=O)N[C@@H](CCCN=C(N)N)C(=O)NCC(N)=O)NC(=O)[C@H](CC(N)=O)NC(=O)[C@H](C(C)C)NC(=O)[C@H](Cc3ccccc3)NC2=O)cc1 (stereo partly specified) [listing 2 of 2 here] |  | 85 | 8.37
